Measurements of several laboratories.
Lines come from different studies, so protocols differ.
Target: Activin receptor type-1 (ACVR1, Homo sapiens, UniProt Q04771)
Sequence (Q04771 1-509, as in one of the studies): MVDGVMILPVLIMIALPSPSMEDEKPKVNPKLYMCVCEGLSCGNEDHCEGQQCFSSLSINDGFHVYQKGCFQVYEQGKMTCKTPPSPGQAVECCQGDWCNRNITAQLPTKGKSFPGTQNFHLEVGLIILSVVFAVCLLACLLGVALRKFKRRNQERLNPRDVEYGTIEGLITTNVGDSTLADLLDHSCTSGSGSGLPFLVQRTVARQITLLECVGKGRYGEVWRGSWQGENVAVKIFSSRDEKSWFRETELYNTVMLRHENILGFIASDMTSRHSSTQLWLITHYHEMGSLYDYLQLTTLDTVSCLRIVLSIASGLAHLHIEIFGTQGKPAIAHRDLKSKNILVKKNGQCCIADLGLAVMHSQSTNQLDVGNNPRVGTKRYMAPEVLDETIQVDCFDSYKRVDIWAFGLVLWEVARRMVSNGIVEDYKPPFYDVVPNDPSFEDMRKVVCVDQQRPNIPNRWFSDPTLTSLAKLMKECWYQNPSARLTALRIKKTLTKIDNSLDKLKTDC

O=c1[nH]c2ccccc2n1C1CCN(Cc2ccc(-c3[nH]c4cc5ncnc5cc4nc3-c3ccccc3)cc2)CC1  remaining signal (cell-free assay; 0.5 µM): 102%
Cn1cncc1[C@](O)(COc1ccc(C#N)cc1-c1ccc(OC(F)(F)F)cc1)c1ccc(C#N)cc1  remaining binding (cell-free assay, competition with immobilised ligand; 1 µM): 78%
Nc1ncc(-c2nc(N3CCOCC3)nc(N3CCOCC3)n2)c(C(F)F)n1  remaining binding (cell-free assay, competition with immobilised ligand; 10 µM): 83%
Cc1nn(C)cc1-c1nc2c(N3CCN(Cc4ccc(Cl)cc4)CC3)c(Cl)cnc2[nH]1  remaining binding (binding, competition with immobilised ligand; 1 µM): 90%
Cn1cc(-c2cccc(N3CCc4c(sc5c4CC(C)(C)C5)C3=O)c2CO)cc(Nc2ccncn2)c1=O  inhibition (enzyme activity, inhibitor; 1 µM): -1%
CC(C)(C)c1cc(C=C(C#N)C#N)cc(Br)c1O  remaining activity (enzyme activity, inhibitor; 0.5 µM): 102%
N#CC1(c2ccccn2)CCN(Cc2cc(C(=O)O)c(=O)n3ccccc23)CC1  remaining binding (cell-free assay, competition with immobilised ligand; 1 µM): 96%
COc1ncccc1-c1cnn2ccc(N3CCN(C(=O)OC(C)C)CC3)nc12  remaining binding (binding, competition with immobilised ligand; 1 µM): 72%
